Screening results from PubChem.
TDP2 absorb: TDP2 (human) inhibition, absorbance primary screen. O95551. recombinant TDP2, T5PNP hydrolysis, p-nitrophenol absorbance 415 nm. inhibition, % at 12.8 µM. AID 720702. actives 0.34% (n = 370,000);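 active = inhibition above the mean of all tested compounds plus 3 SD, set per campaign, cut at about 25% in these data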;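 also: 0% = DMSO with enzyme and 100% = buffer with substrate but no TDP2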
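System: recombinant human TDP2 / Amount: 120 nM TDP2 per well / Also added: 5 mM T5PNP chromogenic substrate / Doses: 12.8 µM single point, 1% DMSO / Incubation: 2 h at 37 °C / Detection: p-Nitrophenol epi absorbance / Evaluation: % inhibition relative to enzyme-containing and enzyme-free wells / Repeats: singlicate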
PRMT1 FP inh: PRMT1 (human) inhibition, primary screen | actives 1.3% (n = 370,000) | inhibition, % at 2.79 µM | recombinant PRMT1, activity-based probe fluorescence polarization | AID 652257 | Q99873;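 active = inhibition above about 21% made by adding two undisclosed values, limit read from the data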
Apaf1 inhib: human Apaf-1 inhibition; reconstituted apoptosome caspase-3 activity, DEVD-Rh110 fluorescence; inhibition, % at 20 µM; actives 0.71% (n = 330,000); AID 489030; active = inhibition of at least 40% at 20 µM;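 also: plate controls were DMSO wells for no effect and DEVD-CHO caspase inhibitor wells for full effect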
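Material: reconstituted apoptosome with Apaf-1, cytochrome c, caspase-9, procaspase-3, dATP. Technique: Rh110 fluorescence intensity. Buffer or medium: pH 7.5 Hepes buffer with CHAPS, BSA, DTT. Times: 30 min plus 50 min, RT.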
GSTO1 counter: blocks human GSTO1 in RBBP9 counter-screen | actives 1.1% (n = 300,000) | recombinant GSTO1, activity-based probe fluorescence polarization | inhibition, % at 5.96 µM | AID 1974;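 active = inhibition above the campaign mean inhibition plus 3 SD, cut at about 35% in these data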;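 also: 0% = GSTO1-1 with DMSO and 100% = wells lacking GSTO1-1 enzyme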
PAD4 FP inh: inhibitors of human PAD4; recombinant PAD4, RCA probe fluorescence polarization; inhibition, % at 6.36 µM; actives 0.41% (n = 330,000);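 active = percent inhibition above a cutoff equal to the mean of all tested compounds plus 3 SD, cut at about 15% in these data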;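 also: 0% = PAD4 with RCA probe and DMSO and 100% = probe without PAD4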
The depositor's hits bear a star; . = no result given. This is a sample that favours compounds with a hit; in the whole collection about 2.6% have one here.

SMILES | TDP2 absorb | PRMT1 FP inh | Apaf1 inhib | GSTO1 counter | PAD4 FP inh
CCC1(C)NC(=O)N(CC(=O)N2CCC(Cc3ccccc3)CC2)C1=O (stereo unspecified) | -4.1 | 0.6 | 58.3* | . | -5.5
Nc1ccc(S(=O)(=O)c2cccc(N)c2)cc1 | 1.6 | -2.3 | -24.2 | 7.1 | -0.1
CSc1nc2c(c(=O)[nH]c(=O)n2C)n1Cc1ccccc1Cl | -10.4 | -2.5 | 1.9 | 5.7 | -2.9
O=C(c1ccco1)[C@@H]1[C@@H]2C(=O)N(c3ccccc3)C(=O)[C@@H]2C2c3ccccc3C=CN21 (stereo partly specified) | 43.1* | 14.9 | 85.6* | 36.7* | -0.8
O=[N+]([O-])c1cccc(-c2ccc(/C=N/NC(=S)Nc3ccccc3)o2)c1 | 2.9 | 0.2 | 2.3 | -22.7 | -2.3
Cc1ccc(-c2c(C(=O)Nc3ccccc3C)c(C)[nH]c(=S)c2C#N)o1 | -4.4 | 34.1* | 15.7 | 12.2 | -20.1
CCCCCC(=O)Nc1ccc2ccccc2c1 | -4.1 | 2.4 | 7.4 | -0.6 | 0.7
Cc1ccc(NC(=O)CSc2ncnc3ccccc23)cc1S(=O)(=O)N1CCCCC1 | -12.6 | 22.6* | 8.3 | -33.7 | 10.4
NC(=O)c1c(NC(=O)C2CC=CCC2C(=O)O)sc2c1CCCCC2 (stereo unspecified) | 14.3 | 22.6* | 7.8 | 5.5 | -0.3
CNc1ccc(Br)cc(C(=O)/C=C/c2cccc(OC)c2)c1=O | 2.3 | 27.2* | 18.3 | 35.5* | -3.6
Cc1ccc(-c2cc(C(=O)N3CCN(c4ncccn4)CC3)c3cc(Br)ccc3n2)o1 | -0.3 | 49.4* | 2.9 | 4.3 | -4.7
COc1cccc(C2CC(=O)N3CN(c4ccccc4F)CSC3=C2C#N)c1 (stereo unspecified) | 5.6 | 6.8 | 8.5 | -2.1 | -4.2
Cc1ccc(C)c(N=Cc2cc3c(cc2[N+](=O)[O-])OCO3)c1 | 9.9 | 21.7* | 34.5 | 19.7 | -18.2
CCN(CC)CCn1c(SCC(=O)NCc2ccco2)nc2c(sc3ccccc32)c1=O | -4.9 | 11.9 | 6.2 | -0.9 | -0.3
O=[N+]([O-])c1ccc(N/N=C/c2cccc(O)c2O)c(S(=O)(=O)N2CCOCC2)c1 | -38.9 | 18.0 | 8.1 | 46.2* | -3.3
Cc1ccc(-c2nc3ccccc3nc2NN)cc1 | -11.3 | 22.4* | 8.7 | 2.0 | -2.5
COc1ccc(S[C@]2(C(=O)N(C)C)CC(=O)N(C(=O)CCc3ccccc3)[C@@H]2c2ccc(OC)cc2)cc1 | -9.5 | 12.3 | . | . | .
CCOc1ccc(NC(=O)CN(C)C(=O)c2ccccc2OCc2cccc(C)c2)cc1OCC | 0.4 | -0.8 | 46.1* | . | 4.8
COCCCN1C(=O)[C@H](CC(=O)NCCCN2CCCC2=O)[C@]2(C(=O)OC)CCCCC=C12 | -4.6 | -5.1 | . | . | .
Cc1nn(CCC(=O)NNC(=O)Nc2ccccc2)c(C)c1[N+](=O)[O-] | 0.9 | 2.5 | . | . | .
O=C(CCCc1nc2ccccc2s1)N1CCN(c2ccccc2F)CC1 | 11.6 | -6.2 | 3.0 | 4.1 | 0.3
Cc1cc(C)c(NC(=O)CSc2ccc(-c3cccnc3)nn2)c(C)c1 | -8.2 | 23.2* | -6.7 | 7.8 | 0.8
CNc1ccc(Br)cc(C(=O)/C=C/c2ccc(OC)cc2OC)c1=O | 6.7 | 13.5 | 21.9 | 36.1* | -5.6
CN(C1=C(NC(=O)c2ccccc2)C(=O)c2ccccc2C1=O)C1CCS(=O)(=O)C1 (stereo unspecified) | 32.5* | 7.3 | 88.2* | 75.5* | 4.1
CN1CCN(S(=O)(=O)c2cccc(C(=O)Nc3ccccc3N3CCCCC3)c2)CC1 | -1.3 | 3.6 | 22.2 | -0.2 | 3.5
SMILES | TDP2 absorb | PRMT1 FP inh | Apaf1 inhib | GSTO1 counter | PAD4 FP inh
CC(=Nc1ccc(C)cc1)c1sc2ccccc2c1O | 10.6 | 24.5* | 5.2 | 14.8 | 2.0
CCC(c1nc2ccccc2[nH]1)N(C(=O)C1=NNC(=O)CC1)c1ccccc1 (stereo unspecified) | 8.4 | 3.7 | . | . | .
COCCSc1nc2c(c(=O)[nH]c(=O)n2C)n1CCCc1ccccc1 | 7.5 | 1.5 | 4.0 | 2.5 | 0.0
O=C(c1cc(-c2ccc(Cl)cc2)nc2ccccc12)N1CCN(c2ncccn2)CC1 | 8.1 | 4.9 | . | . | .
CC(C)(C)NC(=O)C1c2ccccc2OCC(=O)N1CCCN1CCOCC1 (stereo unspecified) | -5.0 | -1.9 | . | . | .
Cc1cccc(-n2nc3c(c2NC(=O)c2ccco2)CSC3)c1C | -4.0 | 30.3* | 2.4 | -8.4 | -4.2
CN(Cc1ccccc1)c1nc(CN2CCOCC2)nc2scc(-c3ccccc3)c12 | -2.9 | 2.1 | 16.4 | -2.6 | -1.9
CCOC(=O)C(C)(C)N(Cc1cccc(C)c1)S(=O)(=O)c1ccc(Cl)c([N+](=O)[O-])c1 | -11.5 | 1.3 | 15.2 | 61.2* | -1.9
COC(=O)C[C@@H]1CC[C@@H]2[C@@H](COc3ccc(NC(=O)c4ccc(F)cc4)cc3C(=O)N2C)O1 | 6.9 | -1.4 | . | . | .
